The labels stand for the following.
T1: CarS (Myxococcus xanthus, UniProt Q06911)
T1 sequence (Q06911 1-111): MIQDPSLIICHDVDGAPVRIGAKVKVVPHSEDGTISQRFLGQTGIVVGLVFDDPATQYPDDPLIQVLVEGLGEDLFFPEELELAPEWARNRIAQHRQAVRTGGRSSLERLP

B1: CarA R15 to A: CarA with R15 mutated to A (ref 10) (protein, UniProt Q50899 1-288, looked up, variant R15A)
HTH-type transcriptional …: MTLRIRTIARMTGIAEATLRAWERRYGFPRPLRSEGNNYRVYSREEVEAVRRVARLIQEEGLSVSEAIAQVKTEPPREQPEAERLRERFWSSVGALEGDEVTRVLDDAQTVMDVEAYCDGFLLPLLREMGVRLDVAREHLASALIRQRLRQVYDALSPAPAGPRALLACPSGDHHEGGLLVLGIHLKRKGWRVTMLGADTPAAALQGACVQVRPDVVALSFVRARAPEEFASVLEDALRACAPFPVVVGGLGAREHLKAIFSLGAQYAESSEELVAIWNQVRNAQNRP
B2: R20′ to A: CarA with R20 mutated to A (ref 10) (protein, UniProt Q50899 1-288, looked up, variant R20A)
HTH-type transcriptional …: B1 HTH-type transcriptional … with A15R, R20A
B3: CarANt, N-terminal DNA-binding domain of CarA (domain or fragment, Myxococcus xanthus)
chain: MTLRIRTIARMTGIREATLRAWERRYGFPRPLRSEGNNYRVYSREEVEAVRRVARLIQEEGLSVSEAIAQVKTEPPRE
B4: CarHNt: CarH N-terminal DNA-binding domain (protein)
chain: MAERTYRINIAAELAGVRVELIRAWERRYGVLTPRRTPAGYRAYTDRDVAVLKQLKRLTDEGVAISEAAKLLPQLMEGLE
modifications: left off: H6, end not stated, cleaved
B5: CarS antirepressor (natural protein, Myxococcus xanthus, UniProt Q06911 1-111, looked up)
chain: T1 sequence (Q06911 1-111)
B6: CarS: antirepressor of Myxococcus xanthus (protein)
chain: T1 sequence (Q06911 1-111)
modifications: left off: H6, end not stated, cleaved
B7: CarS1, functional truncated form of CarS (lacking the last 25 residues) (domain or fragment)
chain: MIQDPSLIICHDVDGAPVRIGAKVKVVPHSEDGTISQRFLGQTGIVVGLVFDDPATQYPDDPLIQVLVEGLGEDLFFPEELELAPE

Numbering of substitutions follows the chain as printed. Read-outs that look alike come from different tables or passages of the source.

Data set [1] addresses T1, CarS. The data set can be described thus: ITC titration with CarS. The class given is binding.
The target of data set [2] is T1, CarS. As to conditions: cited from earlier work.
The data set “CarS antirepressor” addresses B5. Kind of data set: ITC. Background: ITC needs no label: the signal is the heat of the interaction.
The target of data set [3] is T1, CarS. The data set can be described thus: Analytical gel filtration, complex formation with CarS. The class given is binding. To be noted: Superdex200, pH 7.5, mixture with CarS. In short, it runs like this:
(§1)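 Superdex200 analytical size-exclusion HPLC in 50 mM phosphate pH 7.5, 2 mM β-mercaptoethanol and the required NaCl. Samples were 10–50 µM pure protein, or CarNt or CarHNt mixed with CarS or variant at equivalent concentrations. Flow was 0.4 ml/min with detection at 280, 235 and 220 nm. Peak fractions were identified by SDS–PAGE. Mr was taken from elution volume via log Mr = 7.64 – 0.209 Ve.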

Data set [4] deals with B3. The data set can be described thus: ITC.
In data set [5] the target is P01, CarA α2 peptide (α2 segment plus the subsequent eight C-terminal residues) (Myxococcus xanthus). Kind of data set: ITC.
The target of data set [6] is P02, CarA α2 peptide (α2 only) (Myxococcus xanthus). Kind of data set: ITC.
Data set [7] has as its target CHP01, CarHNt peptide equivalent to P01 (Myxococcus xanthus). The data set can be described thus: ITC.
The nature of data set [8]: Analytical gel filtration of pure proteins. As to conditions: Superdex200, 50 mM phosphate pH 7.5, 2 mM β-mercaptoethanol. The format is physicochemical. The essentials:
as §1

The next data set relates to CarA. The data set can be described thus: Yeast two-hybrid interaction with CarA. The class given is cell-based, Myxococcus xanthus. As to conditions: 30°C. The essentials: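 Yeast EGY48 carrying lacZ reporter pSH18-34 was cotransformed (lithium acetate) with LexA–CarA and B42–CarS or variant fusions. Equal-density cultures were spotted on galactose or glucose (basal fusion expression) plates with leucine, grown 1 day at 30°C, then overlaid with X-Gal agarose for 2–3 h (Gal) or ≥7 h (Glu). Interaction was scored by blue colour; single-hybrid cells served as controls.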

The test system of a further data set is CarANt. Kind of data set: Analytical gel filtration, complex formation with CarANt. The format is binding, Myxococcus xanthus. The essentials:
as §1
In general terms: Size exclusion chromatography separates by hydrodynamic size, large species first.

For data set [9], the target named is P01, CarA α2 peptide (α2 segment plus the subsequent eight C-terminal residues) (Myxococcus xanthus). Kind of data set: ITC. The source holds these as a separate data set.
Data set [10] shares this target. Kind of data set: ITC. The source holds these as a separate data set.
Data set [11] shares this target. Kind of data set: ITC. The source holds these as a separate data set.
For data set [12], the system named is CarA or CarH N-terminal domain. As to conditions: cited from earlier work.

By Kd is commonly meant the concentration at which binding is half-saturated. Turning to Ac-GVRVELIRAWERRYGVLTPRRTP-NH2 [CHP01], the Kd at CarS [1] is 690 ± 140 nM. For the same molecule, at CarS [1] (ITC with CarS, pH 7.5), the “ITC heat change / binding” value is on record as “bind tightly to CarS, but with a KD somewhat higher than for P01”. The “N (binding stoichiometry)” value at CarS [1] (ITC, CarS, 25 °C, pH 7.5, 100 mM NaCl, 50 mM phosphate, 2 mM β-mercaptoethanol, 0.05% sodium azide, 20 µM CarANt or peptide titrated with 0.22 mM CarS, average of at least two independent titrations) is reported as 0.91 ± 0.01. At CarS [1] (ITC, CarS, 25 °C, pH 7.5, 100 mM NaCl, 50 mM phosphate, average of at least two independent titrations), this molecule came in with a ΔH of −7.15 ± 0.17 kcalmol^−1.
For the molecule B1, the “Interaction of CarA variant with CarS” value with CarS [2] was “CarS-binding was not impaired”.
On to B2, for which, in the data set with CarS [2], the “Interaction of CarA variant with CarS” value is “no apparent impairment in interactions with CarS”.
Turning to B3, the affinity in the data set with CarS antirepressor, expressed as Kd, was 12 ± 3 nM.
Turning to B4, in the data set with CarS [3], the “Apparent Mr of complex with CarS” value is “≈ 35 kDa” and the “Complex formation with CarS” value is reported as “forms a 1:1 complex”.
Usually stoichiometry N stands for a count of units in the complex or per binding partner. As to B5, the dH in [4] is -9.24 ± 0.02 kcalmol^−1; in data set [5], -11.7 kcalmol^−1; in [6] it was -12 kcalmol^−1; in data set [7], -7.15 kcalmol^−1. Further, the “stoichiometry N” value in [4] is 0.94 ± 0.01; in data set [5], 0.93; in [6], 1.07; in data set [7], 0.91. Further, the dissociation constant Kd came to 150 nM in [5], 300 nM in data set [6] and 690 nM in data set [7].
Turning to B6, in data set [8], the “Apparent Mr of pure protein” value worked out at 15.1 ± 0.8 kDa. Moreover, the “Two-hybrid blue color, galactose plates” value with CarA (galactose plates, X-gal overlay) was “turned blue within two hours”. In the data set on CarA (glucose plates (basal B42-fusion expression), X-gal 7–24 h), the “Two-hybrid blue color, glucose plates” value is recorded as “blue color”. The “Apparent Mr of complex/peak in mixture with CarANt” value with CarANt (Superdex200, 50 mM phosphate pH 7.5, 2 mM β-mercaptoethanol, mixture with CarANt) worked out at 30 ± 2 kDa. In the data set with CarANt (Superdex200, pH 7.5, mixture with CarANt), the “Complex formation with CarANt” value is “formed a stable 1:1 complex”.
In the case of B7, the Kd came out at 270 nM in data set [9]; 150 nM in [5]; 490 nM in [6]; 175 nM in data set [10]; 200 nM in data set [11]. Further, the dH in [9] is -14.4 kcalmol^−1; in data set [5], -8.46 kcalmol^−1; in [6], -7.6 kcalmol^−1; in data set [10], -5.7 kcalmol^−1; in data set [11], -10.9 kcalmol^−1. Further, the stoichiometry N in data set [9] turned out to be 0.89; in data set [5], 0.92; in data set [6] it was 0.97; in data set [10], 0.93; in data set [11], 0.89. In [12], the Complex formation stoichiometry result is “forms a 1:1 complex”.
